# According to publication PMC3040411 (Bioorganic & medicinal chemistry letters, 2010):
# How the values were obtained:
# LPA1 GPCR = conditions: cited from earlier work
# LPA2 GPCR = conditions: cited from earlier work
# Recombinant ATX = Recombinant ATX (Homo sapiens, UniProt Q13822); type: biochemical; conditions: for Mechanism of ATX inhibition: assigned by lowest averaged percent residuals of curve fitting
# Summary of the method: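 Recombinant autotaxin ([…]) with test compound at various concentrations, in pH 8.0 Tris-HCl 50 mM buffer with NaCl 140 mM, KCl 3 mM, MgCl2 and CaCl2 1 mM each, and fatty-acid-free BSA 15 μM; LPA 18:1 as positive control. Fluorescence (ex 485/em 538 nm) read at start and after 2 h, 37 °C; activity as percent of vehicle, triplicate wells. For mechanism, FS-3 varied 0.3–20 μM at three inhibitor levels; competitive, uncompetitive, mixed and non-competitive models fitted simultaneously to give Ki.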
# LPA5 = LPA5 (Homo sapiens, UniProt Q9H1C0); experiment: LPA5-mediated calcium mobilization in B103 cells stably expressing LPA5; type: cell-based; conditions: concentrations above 1 μM, p < 0.05
# Chain of LPA5 (Q9H1C0 whole entry, species assumed): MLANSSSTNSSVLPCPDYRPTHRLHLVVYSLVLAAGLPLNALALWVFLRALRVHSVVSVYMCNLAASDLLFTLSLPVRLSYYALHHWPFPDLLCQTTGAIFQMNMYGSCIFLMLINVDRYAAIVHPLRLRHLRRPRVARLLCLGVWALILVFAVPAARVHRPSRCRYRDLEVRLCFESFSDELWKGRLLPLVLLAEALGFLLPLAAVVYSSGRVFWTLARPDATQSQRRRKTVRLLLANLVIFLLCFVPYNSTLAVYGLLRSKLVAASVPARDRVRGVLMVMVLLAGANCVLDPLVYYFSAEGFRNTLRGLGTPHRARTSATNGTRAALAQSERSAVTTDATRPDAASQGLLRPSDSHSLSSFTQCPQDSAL
Mechanism of ATX inhibition (Recombinant ATX),Efficacy for LPA5-mediated calcium mobilization compared with R-3-CCPA (LPA5),"Potency in ATX inhibition relative to S-3-CCPA (Recombinant ATX; FS-3 1 μM, 2 hours at 37 °C)",Molecule,LPA1 GPCR activation (LPA1 GPCR),LPA2 GPCR activation (LPA2 GPCR)
,,,"1-acyl-2,3-glycerophosphate [CPA]",weak agonist,weak agonist
mixed mode,significantly higher,,CCCCCCCCCCCCCCCCCC(=O)OC[C@@H]1CCP(=O)([O-])O1.[Na+] [S-3-CCPA],,
mixed mode,,approximately 2 fold,CCCCCCCCCCCCCCCCCC(=O)OC[C@H]1CCP(=O)([O-])O1.[Na+] [R-3-CCPA],,
